We go through four compounds from ChEMBL document CHEMBL3244411, “A new warfarin metabolite: structure and function” (J Med Chem, 1978).

The nature of data set [1]: Drug metabolism in phenobarbital-induced rat liver microsomes assessed as cytochrome P450-mediated 4-hydroxy-3-(3-oxo-1-phenyl-1-butenyl)-2H-1-benzopyran-2-one metabolite formation at 3 umol measured per nmol of CYP450 under acidic conditions by LC-UV analysis in presence of cumene hydroperoxide. The format is ADME. The essentials:
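Phenobarbital-induced rat liver microsomes (100 mg/kg/day ip for 3 days) with 8.0 mg protein and warfarin sodium 3.0 × 10^-6 mol in 4.0 mL TES–MgCl2 buffer, pH 7.4, at 37 °C. No NADPH generating system; started with cumene hydroperoxide 3.3 × 10^-5 mol and stopped after 5 min. Products quantified by LC against external standards.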
On the technique in general: Microsomes from liver hold many membrane-bound enzymes, among them those of drug oxidation.

Data set [2] in a line: Drug metabolism in PCN-induced rat liver microsomes assessed as cytochrome P450-mediated 4-hydroxy-3-(3-oxo-1-phenyl-1-butenyl)-2H-1-benzopyran-2-one metabolite formation at 0.15 mmol measured per nmol of CYP450 under acidic conditions by LC-UV analysis in presence of cumene hydroperoxide. The format is ADME. The essentials: (§1)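 Liver microsomes from PCN-induced rats (100 mg/kg/day ip in corn oil for 3 days), 200 mL at 2.0 mg protein/mL in TES–MgCl2, pH 7.4, with (R)-warfarin sodium 1.5 × 10^-4 mol. Preincubated 5 min at 37 °C with shaking, started with cumene hydroperoxide 1.6 × 10^-4 mol, given a second equal addition at 10 min, stopped at 30 min on ice. Product isolated by preparative C18 LC.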

Data set [3] can be described thus: Drug metabolism in PCN-induced rat liver microsomes assessed as cytochrome P450-mediated 4-oxo-3-(3-oxo-1-phenylbut-1-enyl)-4H-chromen-2-olate metabolite formation at 0.15 mmol measured under basic conditions by LC-UV analysis in presence of cumene hydroperoxide. The format is ADME. An outline of the steps:
as §1

Data set [4] can be described thus: Drug metabolism in rat liver microsomes assessed as cytochrome P450-mediated 4-hydroxy-3-(3-oxo-1-phenyl-1-butenyl)-2H-1-benzopyran-2-one metabolite formation measured for 10 mins by LC-UV analysis. The format is ADME. An outline of the steps: (§2)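 Time course with (S)-warfarin in uninduced rat liver microsomes (cytochrome P-450 1.0 nmol/mg protein; protein 2 mg/mL) at 37 °C and pH 7.4. NADPH-supported TES–MgCl2 incubation, with products quantified by LC. Single determination from a pool of five rats.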

The nature of data set [5]: Drug metabolism in rat liver microsomes assessed as cytochrome P450-mediated 4'-hydroxywarfarin metabolite formation measured for 10 mins by LC-UV analysis. Format: ADME. An outline of the steps:
as §2

Data set [6] can be described thus: Drug metabolism in rat liver microsomes assessed as cytochrome P450-mediated 6-hydroxywarfarin metabolite formation measured for 10 mins by LC-UV analysis. Format: ADME. An outline of the steps: as §2
Data set [7] is described as follows: Drug metabolism in rat liver microsomes assessed as cytochrome P450-mediated 7-hydroxywarfarin metabolite formation measured for 10 mins by LC-UV analysis. Format: ADME. The essentials:
as §2

The nature of data set [8]: Drug metabolism in rat liver microsomes assessed as cytochrome P450-mediated 4-hydroxy-3-(3-oxo-1-phenyl-1-butenyl)-2H-1-benzopyran-2-one metabolite formation measured after 10 mins by LC-UV analysis. The format is ADME. The essentials: as §2
Data set [9] in a line: Drug metabolism in rat liver microsomes assessed as cytochrome P450-mediated 4'-hydroxywarfarin metabolite formation measured after 10 mins by LC-UV analysis. Format: ADME. An outline of the steps: as §2
Data set [10] in a line: Drug metabolism in rat liver microsomes assessed as cytochrome P450-mediated 6-hydroxywarfarin metabolite formation measured after 10 mins by LC-UV analysis. Format: ADME. An outline of the steps:
as §2

Data set [11] is described as follows: Drug metabolism in rat liver microsomes assessed as cytochrome P450-mediated 7-hydroxywarfarin metabolite formation measured after 10 mins by LC-UV analysis. Format: ADME. An outline of the steps:
as §2

The nature of data set [12]: Drug metabolism in rat liver microsomes assessed as cytochrome P450-mediated 4-hydroxy-3-(3-oxo-1-phenyl-1-butenyl)-2H-1-benzopyran-2-one metabolite formation at 3 umol measured under acidic conditions by LC-UV analysis in presence of NADPH. Format: ADME. An outline of the steps:
(§3)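 Male Wistar rat liver microsomes, uninduced or phenobarbital-induced (100 mg/kg/day ip in saline for 3 days, harvested 24 h after the last dose). Per 4.0 mL of 0.01 M TES–0.002 M MgCl2, pH 7.4: (R)- or (S)-warfarin sodium 3.0 × 10^-6 mol, NADP 1.25 µmol, glucose 6-phosphate 62.1 µmol, 8.0 mg protein. Preincubated 1.0 min at 37 °C, started with yeast G6P dehydrogenase (5.0 units), stopped by filtration after 10 min. Products quantified by LC against external standards.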

The nature of data set [13]: Drug metabolism in phenobarbital-induced rat liver microsomes assessed as cytochrome P450-mediated 4-hydroxy-3-(3-oxo-1-phenyl-1-butenyl)-2H-1-benzopyran-2-one metabolite formation at 3 umol measured under acidic conditions by LC-UV analysis in presence of NADPH. The format is ADME. The essentials:
as §3

Data set [14] can be described thus: Drug metabolism in rat liver microsomes assessed as cytochrome P450-mediated 4-oxo-3-(3-oxo-1-phenylbut-1-enyl)-4H-chromen-2-olate metabolite formation at 3 umol measured under basic conditions by LC-UV analysis in presence of NADPH. Format: ADME. An outline of the steps: as §3
A short description of data set [15]: Drug metabolism in phenobarbital-induced rat liver microsomes assessed as cytochrome P450-mediated 4-oxo-3-(3-oxo-1-phenylbut-1-enyl)-4H-chromen-2-olate metabolite formation at 3 umol measured under basic conditions by LC-UV analysis in presence of NADPH. The format is ADME. The essentials: as §3
Data set [16] can be described thus: Drug metabolism in rat liver microsomes assessed as cytochrome P450-mediated 4-hydroxy-3-(3-oxo-1-phenyl-1-butenyl)-2H-1-benzopyran-2-one metabolite formation by LC-UV analysis in presence of nitrogen. Format: ADME. An outline of the steps:
(§4)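 Same NADPH-supported microsomal incubation (warfarin 3.0 × 10^-6 mol, 8.0 mg protein, 4.0 mL TES–MgCl2, pH 7.4). Flasks were sealed with a septum and equilibrated under the stated gas atmosphere for 15 min on ice, then incubated at 37 °C. Products quantified by LC.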

A short description of data set [17]: Drug metabolism in rat liver microsomes assessed as cytochrome P450-mediated 4-hydroxy-3-(3-oxo-1-phenyl-1-butenyl)-2H-1-benzopyran-2-one metabolite formation by LC-UV analysis in presence of carbon monoxide-oxygen mixture at ratio of 80:20. Format: ADME. An outline of the steps:
as §4

A short description of data set [18]: Drug metabolism in rat liver microsomes assessed as cytochrome P450-mediated 4'-hydroxywarfarin metabolite formation by LC-UV analysis in presence of carbon monoxide-oxygen mixture at ratio of 80:20. The format is ADME. An outline of the steps: as §4
A short description of data set [19]: Drug metabolism in rat liver microsomes assessed as cytochrome P450-mediated 6-hydroxywarfarin metabolite formation by LC-UV analysis in presence of carbon monoxide-oxygen mixture at ratio of 80:20. The format is ADME. An outline of the steps: as §4
A short description of data set [20]: Drug metabolism in rat liver microsomes assessed as cytochrome P450-mediated 7-hydroxywarfarin metabolite formation by LC-UV analysis in presence of carbon monoxide-oxygen mixture at ratio of 80:20. Format: ADME. An outline of the steps:
as §4

Data set [21] is described as follows: Drug metabolism in PCN-induced rat liver microsomes assessed as cytochrome P450-mediated 4-hydroxy-3-(3-oxo-1-phenyl-1-butenyl)-2H-1-benzopyran-2-one metabolite formation at 0.15 mmol measured per nmol of CYP450 by LC-UV analysis.
The nature of data set [22]: Activity at cytochrome P450 in rat liver microsomes treated with (S)-warfarin measured after 10 mins by LC-UV analysis. Format: ADME. An outline of the steps:
(§5)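 Male Wistar rat hepatic microsomes, 8.0 mg protein in 4.0 mL 0.01 M TES-0.002 M MgCl2, pH 7.4. Enantiopure warfarin sodium 1.0 mg (3.0 × 10^-6 mol) with an NADPH-generating system (NADP 1.25 μmol, glucose 6-phosphate 62.1 μmol). Preincubated 1.0 min at 37 °C, started with G6P dehydrogenase 5.0 units, stopped after 10 min by filtration. Metabolites separated and quantified by LC against external standards.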

A short description of data set [23]: Activity at cytochrome P450 in rat liver microsomes treated with (R)-warfarin measured after 10 mins by LC-UV analysis. The format is ADME. The essentials:
as §5

The nature of data set [24]: Activity at cytochrome P450 in rat liver microsomes treated with (S)-warfarin measured for 10 mins by LC-UV analysis. Format: ADME. An outline of the steps: as §5
The nature of data set [25]: Activity at cytochrome P450 in rat liver microsomes treated with (R)-warfarin measured for 10 mins by LC-UV analysis. Format: ADME. The essentials:
as §5

Data set [26] in a line: Activity at cytochrome P450 in PCN-induced rat liver microsomes treated with (R)-warfarin at 0.15 mmol measured under basic conditions by LC-UV analysis in presence of cumene hydroperoxide. The format is ADME. The essentials:
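PCN-induced rat liver microsomes (PCN 100 mg/kg/day ip in corn oil for 3 days; killed 24 h after last dose): 200 mL of microsomes at 2.0 mg protein/mL in TES-MgCl2 buffer pH 7.4, with (R)-warfarin sodium 1.5 × 10^-4 mol. Shaken 5 min at 37 °C, then started with cumene hydroperoxide 1.6 × 10^-4 mol, re-added at 10 min, stopped at 30 min on ice. Product collected by preparative C18 LC.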

A short description of data set [27]: Activity at cytochrome P450 in rat liver microsomes treated with (S)-warfarin at 3 umol measured under basic conditions by LC-UV analysis in presence of NADPH. The format is ADME. The essentials: as §5
Data set [28] is described as follows: Activity at cytochrome P450 in phenobarbital-induced rat liver microsomes treated with (S)-warfarin at 3 umol measured under basic conditions by LC-UV analysis in presence of NADPH. The format is ADME. An outline of the steps: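 Phenobarbital induction: 100 mg/kg/day ip in saline for 3 days, microsomes isolated 24 h after the last dose. Incubation in 4.0 mL 0.01 M TES-0.002 M MgCl2, pH 7.4, with warfarin sodium 1.0 mg (3.0 × 10^-6 mol), NADP 1.25 μmol, glucose 6-phosphate 62.1 μmol and 8.0 mg microsomal protein. Preincubated 1.0 min at 37 °C, started with G6P dehydrogenase 5.0 units, stopped after 10 min by filtration. Metabolites quantified by LC against external standards.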

Turning to `CC(=O)C[C@H](c1ccccc1)c1c(O)c2ccccc2oc1=O`, the Drug metabolism is 0.15 nmol/min in data set [1]; 0.423 nmol/min in [2]; “metabolite_detected” in [3]; “metabolite_detected” in data set [4]; “metabolite_detected” in [5]; “metabolite_detected” in [6]. Moreover, the Drug metabolism result in data set [7] is given as “metabolite_detected”; in [8], “metabolite_notdetected”; in data set [9], “metabolite_detected”; in data set [10], “metabolite_detected”; in data set [11], “metabolite_detected”.

On to `CC(=O)C[C@@H](c1ccccc1)c1c(O)c2ccccc2oc1=O`, for which the Drug metabolism entry in [12] is given as “metabolite_detected”; in data set [13] it was “metabolite_detected”; in data set [14], “metabolite_detected”; in data set [15], “metabolite_detected”; in [16], “metabolite_notdetected”; in data set [17] it was “metabolite_detected”. Moreover, the Drug metabolism entry in [18], in [19], in data set [20], in [4], in data set [5] and in data set [6] was “metabolite_detected” each time. The Drug metabolism result in [7] was “metabolite_detected”; in data set [8], “metabolite_notdetected”; in data set [9], “metabolite_detected”; in [10], “metabolite_detected”; in [11] it was “metabolite_detected”; in [21] it was 0.19 nmol/min.

On to `CC(=O)CC(c1ccc(O)cc1)c1c(O)oc2ccccc2c1=O` (stereo unspecified), for which the Drug metabolism entry in data set [22], in [23], in data set [24] and in data set [25] was “metabolite_detected” each time.

With `CC(=O)/C=C(\c1ccccc1)c1c(O)oc2ccccc2c1=O`, the Drug metabolism result in data set [26], in data set [27] and in data set [28] was “metabolite_detected” each time.
